Several values for one entry are separate records, joined by “and”; a condition that tells them apart may be missing. Equal values may be shown once. Read-outs that look alike come from different tables or passages of the source.
Experiments:
[1] = molecular target: X. laevis AHR1β (Xenopus laevis, UniProt Q4QY30); assay: Transactivation; assay type: cell-based
How it was run: (§1)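 Same COS-7 co-transfection: AHR construct, X. laevis ARNT1, pGudLuc6.1 firefly reporter and pRL-TK control, total DNA 300 ng, triplicate wells. Graded FICZ (0.5% DMSO vehicle) was added 5 hours post-transfection. Cells were lysed 3 hours after dosing for dual luciferase. Firefly/Renilla ratio, minus vehicle, was normalized to each AHR's maximum. EC50 came from non-linear regression with background 0 and maximum 1; 3-4 replicates.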

[2] = molecular target: T1, frog AHR1β N325S mutant (Xenopus laevis, UniProt Q4QY30, N325S); assay: Transactivation; assay type: cell-based
[3] = molecular target: frog AHR1β A354S mutant (Xenopus laevis, UniProt Q4QY30, A354S); assay: Transactivation; assay type: cell-based
How it was run: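 COS-7 cells (DMEM, 10% FBS, 37°, 5% CO2) were seeded at 30,000/well. After 24 h, triplicate wells were co-transfected with 50 ng AHR plasmid, 50 ng X. laevis ARNT1, 20 ng pGudLuc6.1 (mouse CYP1A1 enhancer, four XREs) and 3 ng pRL-TK, totalling 300 ng. Five hours later, cells received 0.5% DMSO or graded FICZ. Firefly/Renilla luciferase was read at 3 h, vehicle-subtracted and normalized to maximum. EC50 came from nonlinear regression (bottom 0, top 1). n=3-4.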

[4] = molecular target: frog AHR1β A370S mutant (Xenopus laevis, UniProt Q4QY30, A370S); assay: Transactivation; assay type: cell-based
[5] = molecular target: T2, frog AHR1β A354S/N325S mutant (Xenopus laevis, UniProt Q4QY30, A354S/N325S); assay: Transactivation; assay type: cell-based
[6] = molecular target: mouse AHR^b-1 (Mus musculus, UniProt P30561); assay: Transactivation; assay type: cell-based
[7] = molecular target: frog AHR1β T256A mutant (Xenopus laevis, UniProt Q4QY30, T256A); assay: Transactivation; assay type: cell-based
How it was run: (§2)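 COS-7 cells in DMEM with 10% FBS (37°, 5% CO₂), 30,000/well, transfected 24 hours later in triplicate wells. Each well received 50 ng AHR construct, 50 ng X. laevis ARNT1, 20 ng pGudLuc6.1 (CYP1A1 enhancer, four XREs) and 3 ng pRL-TK, with empty vector to 300 ng. After 5 hours, graded TCDD was added (0.5% DMSO), and cells were lysed 18 hours later. EC50 came from regression of fractional firefly/Renilla response (vehicle-subtracted, max=1); n=3-4.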

[8] = molecular target: frog AHR1β S263P mutant (Xenopus laevis, UniProt Q4QY30, S263P); assay: Transactivation; assay type: cell-based
How it was run: as §2

[9] = molecular target: frog AHR1β T256A/S263P mutant (Xenopus laevis, UniProt Q4QY30, S263P/T256A); assay: Transactivation; assay type: cell-based
How it was run: as §2

[10] = molecular target: frog AHR1β S371T mutant (Xenopus laevis, UniProt Q4QY30, S371T); assay: Transactivation; assay type: cell-based
How it was run: as §2

[11] = molecular target: frog AHR1β S294Q mutant (Xenopus laevis, UniProt Q4QY30, S294Q); assay: Transactivation; assay type: cell-based
How it was run: as §2

[12] = molecular target: frog AHR1β KHSR mutant (R345K, D346H, T347S, G348R) (Xenopus laevis, UniProt Q4QY30, D346H/G348R/R345K/T347S); assay: Transactivation; assay type: cell-based
[13] = system: frog AHR1β; assay: Velocity sedimentation analysis of [3H]TCDD binding; design: species or system Xenopus laevis; conditions: 2 nM [3H]TCDD, 18 hr at 4° C, sucrose gradients
How it was run: (§3)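 They were incubated 18 hr at 4 °C with 2 nM [3H]TCDD, then run on sucrose gradients in a vertical rotor. Peak-fraction dpm minus unprogrammed-lysate dpm gave specific binding, expressed relative to wild-type AHR1β. AHR input was checked by western blot. Three replicates.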

[14] = system: chimeric AHR (frog AHR1β with mouse LBD); assay: as above; design: species or system Xenopus laevis / mouse; conditions: 2 nM [3H]TCDD, 18 hr at 4° C, sucrose gradients
How it was run: as §3

[15] = molecular target: T2, frog AHR1β A354S/N325S mutant; assay: as above; conditions: 2 nM [3H]TCDD, 18 hr at 4° C, sucrose gradients
How it was run: as §3

[16] = molecular target: T1, frog AHR1β N325S mutant; assay: Velocity sedimentation analysis of [3H]TCDD binding; conditions: 2 nM [3H]TCDD, 18 hr at 4° C, sucrose gradients
[17] = system: AHR1α; conditions: AHR1α vs mouse AHR; cited from earlier work
[18] = system: AHR1β; conditions: AHR1β vs mouse AHR; cited from earlier work
[19] = system: AHR from the common tern; conditions: common tern AHR vs chicken AHR; cited from earlier work
[20] = system: mouse AHR S359A; conditions: S359A in mouse AHR vs wild type; cited from earlier work
[21] = molecular target: chimeric frog AHR1β containing the mouse LBD (Xenopus laevis, UniProt P30561+Q4QY30); assay: Transactivation; assay type: cell-based
How it was run: as §1

Clc1cc2c(cc1Cl)Oc1cc(Cl)c(Cl)cc1O2 [TCDD, 2,3,7,8-tetrachlorodibenzo-p-dioxin]
EC50 [1]: 18.6 ± 4.7 nM | EC50 [2]: 5.7 ± 1.6 nM | fold greater TCDD responsiveness (EC50 decline) relative to AHR1β ([2]; N325S vs wild type AHR1β): 3 fold and 3.2 fold | EC50 [3]: 1.2 ± 0.4 nM | EC50 [4]: 1 ± 0.4 nM | fold greater TCDD responsiveness relative to AHR1β ([4]; A370S vs wild type AHR1β): 18.6 fold | EC50 ([5]; EC50 for reporter gene induction, TCDD, (24 hr), COS-7 cells, A354S/N325S): 0.8 nM and 0.82 nM | fold greater TCDD responsiveness relative to AHR1β ([5]; N325S/A354S vs wild type AHR1β): ~23 fold | EC50 [6]: 0.5 ± 0.16 nM | EC50 [7]: 23.1 nM | EC50 [8]: 23.7 ± 8.8 nM | EC50 [9]: 20.6 ± 8 nM | EC50 [10]: 13.5 ± 3.3 nM | EC50 [11]: 25.9 ± 1.1 nM | EC50 [12]: 23 nM | TCDD binding (in words) [13]: barely detectable | TCDD binding (in words) [14]: greatest TCDD binding | TCDD binding (in words) [15]: approaching that of the chimera | TCDD binding (in words) [16]: greater TCDD binding than either A354S or A370S | fold lower TCDD affinity than mouse AHR [17]: more than 25 fold | fold lower TCDD affinity than mouse AHR [18]: more than 25 fold | fold lower TCDD affinity than AHR from chicken [19]: 7 fold | reduction of TCDD binding [20]: 40%

O=Cc1c2[nH]c3ccccc3c2cc2[nH]c3ccccc3c12 [FICZ, 6-formylindolo[3,2b]carbazole]
EC50 ([1]; read-out: EC50 for reporter gene induction, FICZ, (3 hr), COS-7 cells, AHR1β): 0.08 nM | fold increase in FICZ responsiveness ([2]; N325S vs AHR1β, 3 hr): about 2 fold | EC50 ([2]; read-out: EC50 for reporter gene induction, FICZ, (3 hr), COS-7 cells, N325S): 0.07 nM | FICZ responsiveness (in words) ([3]; A354S, 3 hr): restored responsiveness to a level comparable to the chimera | EC50 ([3]; read-out: EC50 for reporter gene induction, FICZ, (3 hr), COS-7 cells, A354S): 0.04 nM | fold increase in FICZ responsiveness ([4]; A370S vs AHR1β, 3 hr): about 2 fold | EC50 ([4]; read-out: EC50 for reporter gene induction, FICZ, (3 hr), COS-7 cells, A370S): 0.04 nM | fold more responsive to FICZ than AHR1β ([21]; chimera vs AHR1β, 3 hr): 2.7 fold | EC50 ([21]; read-out: EC50 for reporter gene induction, FICZ, (3 hr), COS-7 cells, chimera): 0.03 ± 0.01 nM

From paper PMC3669666 (Biochemistry, 2013)
